Runt-SMMHC FRET = inhibitors of human RUNX1 Runt domain binding to CBFb-SMMHC. Q01196+Q13951. Cerulean-Runt/Venus-CBFb-SMMHC FRET ratio 530/480, 1 h. inhibition, % at 20 µM. hit rate 0.74% among 220,000. AID 1434;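 active = mean inhibition across duplicate retests at 20 µM reaching about 50%, limit read from the data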;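 also: 0% = DMSO wells and 100% = wells with excess untagged CBFb-SMMHC; inhibitors lower the FRET ratio by blocking Runt binding to CBFb-SMMHC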
Runt-CBFb FRET = Runt domain-CBFb interaction inhibition | Cerulean-Runt/Venus-CBFb FRET ratio 530/480, 1 h | inhibition, % at 20 µM | Q01196+Q13951 | hit rate 0.46% among 220,000;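 active = inhibition over about 50% at 20 µM in the single-dose screen, limit read from the data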;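 also: 0% = DMSO wells and 100% = excess unlabeled CBFb competitor control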
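Reagent – Venus-CBFb binding partner, 100 nM · Assay system – Cerulean-tagged RUNX1 Runt domain (FRET donor) fusion protein · Input – 100 nM per protein · Incubation – two 1 h room-temperature incubations shielded from light · Measured by – FRET fluorescence · Medium – Tris buffer pH 7.5 with salts and BSA · Benchmarks – unlabeled CBFb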
RanGTP-Imp inh = inhibitors of RanGTP-importin-beta interaction, primary screen, biochemical, FRET, CFP-Ran, YFP-importin-beta, homogeneous. cell-free CFP-Ran/YFP-importin-beta FRET ratio. inhibition, % (concentration not given with the values). AID 2216. hit rate 1.1% among 300,000;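 active = more than half of the replicate wells show a fall in the fluorescence ratio signal beyond about 16%, limit read from the data, passing the limit was not always enough; inconclusive = exactly half of the replicate wells pass the set limit; inactive = fewer than half of replicates pass the limit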;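 also: 0% = DMSO wells and 100% = Ran loaded with GDP instead of GTP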
Hck Nef HTS = blocks Nef-activated human Hck kinase; AID 463187; P08631; Recombinant Hck-YEEI plus Nef, Z-Lyte FRET kinase assay; hit rate 0.68% among 220,000; inhibition, % at 20 µM;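 active = Hck-Nef kinase inhibition above about 50%, limit read from the data; inactive = inhibition below that limit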;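 also: 0% = DMSO with Hck plus Nef and 100% = Hck alone without Nef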
Target sequence (P08631 whole entry, looked up): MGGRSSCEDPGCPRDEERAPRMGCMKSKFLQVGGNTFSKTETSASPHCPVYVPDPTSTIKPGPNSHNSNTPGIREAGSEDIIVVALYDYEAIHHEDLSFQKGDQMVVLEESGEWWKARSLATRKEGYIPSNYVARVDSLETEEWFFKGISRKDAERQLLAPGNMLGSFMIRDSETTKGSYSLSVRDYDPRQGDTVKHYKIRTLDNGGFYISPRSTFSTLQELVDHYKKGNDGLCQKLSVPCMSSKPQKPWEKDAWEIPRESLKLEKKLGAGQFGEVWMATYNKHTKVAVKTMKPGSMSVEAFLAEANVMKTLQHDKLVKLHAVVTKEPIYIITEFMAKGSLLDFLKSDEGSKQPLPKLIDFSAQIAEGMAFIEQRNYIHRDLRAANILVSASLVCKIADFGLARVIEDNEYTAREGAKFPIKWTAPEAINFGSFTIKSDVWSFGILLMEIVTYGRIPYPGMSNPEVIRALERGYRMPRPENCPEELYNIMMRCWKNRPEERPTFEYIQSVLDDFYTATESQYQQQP
Hck-Nef confirm = confirmation of Hck-Nef kinase inhibitors; calls only at 10 µM; hit rate 28% among 1,300; Recombinant Hck-YEEI:Nef, Z-Lyte FRET kinase assay; shares compounds with Hck Nef HTS;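 active = average inhibition of at least 50%, with Z-scores no higher than 3 in both the phospho-tyrosine peptide and fluorescence counterscreens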
* hit, by the source's call; i = inactive; ? = inconclusive; / = no result shown; + = active, no number. Only some compounds are listed: those with a hit (about 1.8% of all), similar ones and a draw of the others.

SMILES	Runt-SMMHC FRET	Runt-CBFb FRET	RanGTP-Imp inh	Hck Nef HTS	Hck-Nef confirm
CCOc1ncccc1C(=O)OCC(=O)N(CC)c1ccccc1	1.5	0.3	2.0	20.9	/
O=C(O)C1CSC(c2coc3ccccc3c2=O)N1 (configuration not stated)	12.7	5.0	?	91.4*	+
COc1ccc(-c2cnnc(N/N=C/c3ccc(-c4ccc([N+](=O)[O-])cc4)o3)n2)cc1	9.5	34.3	/	84.1*	+
CCCCC(=O)Nc1nn(CCC)c2nc3ccccc3cc12	33.7	19.0	62.6*	8.5	/
COC(=O)C1=C(N)Oc2cc(C)n(CC3CCCO3)c(=O)c2C1c1ccccc1 (configuration not stated)	5.1	-2.2	9.2	-0.3	/
O=c1[nH]c(=S)[nH]c2nc(-c3ccccc3)cnc12	/	/	3.3	/	/
c1ccc(Oc2c3ccccc3nc3ccccc23)cc1	74.3*	33.8	8.6	41.5	/
CSc1ncccc1C(=O)OCC(=O)N(CC(C)C)c1c(N)n(Cc2ccccc2)c(=O)[nH]c1=O	/	/	0.2	/	/
CSc1nc(N(C)CCO)c2sc3nc(-c4ccco4)c4c(c3c2n1)CCC4	-80.5	-11.3	-1.9	88.8*	i
CCOC(=O)c1c(NC(=O)/C=C\C(=O)O)sc(C)c1-c1ccccc1	-1.0	-1.8	2.0	56.8*	+
CC1CCOC(c2coc3ccccc3c2=O)O1 (configuration not stated)	-5.8	0.2	-2.5	4.9	/
O=c1ccc2cc3c4c(c2o1)CCCN4CCC3	3.8	4.8	92.0*	14.4	/
CC[n+]1ccc(C)c2cc(SC(F)(F)F)ccc21	5.3	0.8	3.9	72.3*	i
CC(=O)c1sccc1NC(=O)c1ccccc1C(=O)O	-17.9	0.0	-1.6	-3.0	/
O=C(NC1CC1)c1cc(-c2ccco2)nc2ccccc12	0.6	21.5	-4.6	71.7*	+
CC(=O)CSc1nc(N)c(C#N)c(-c2cccs2)c1C#N	-2.3	-0.1	-0.6	0.3	/
CCOC(=O)c1c(NC(N)=O)sc(C)c1C	-0.4	1.1	-1.1	-0.4	/
Nc1nonc1-c1nc2ccccc2n1CC(=O)N/N=C/c1ccc(-c2cccc(C(=O)O)c2)o1	34.3	37.1	0.4	91.2*	+
CCc1cccc(CC)c1NC(=O)CN1CCc2cc(OC)c(OC)cc2C1	/	/	2.7	/	/
CCc1ccc(NC(=O)c2ccccc2SC)cc1	1.3	-0.1	-1.9	-1.1	/
COc1ccc(/C=C2\C(=O)ON=C2c2cccc([N+](=O)[O-])c2)cc1	7.0	-1.7	6.1	53.4*	i
Cc1cnc(CNC(=O)C2CCC(=O)N(Cc3ccc(Cl)cc3)C2)[nH]1 (configuration not stated)	/	/	4.8	/	/
CCCn1nc(NS(C)(=O)=O)c2cc3cccc(C)c3nc21	-25.7	-7.5	0.6	2.6	/
CCN(CC)c1ccc(-c2nn3c(-c4n[nH]c5c4CCC5)nnc3s2)cc1	31.5	11.8	6.8	61.3*	i
O=C(c1ccc(F)cc1)N1CCCCC(Sc2nnnn2-c2ccccc2)C1=O (configuration not stated)	-2.2	-0.2	-2.0	0.6	/
SMILES	Runt-SMMHC FRET	Runt-CBFb FRET	RanGTP-Imp inh	Hck Nef HTS	Hck-Nef confirm
Cc1ccc(C(=O)N2CCN(c3ccccc3Cl)CC2)cc1[N+](=O)[O-]	-1.7	0.7	-1.6	18.4	/
O=C(NCCN1CCOCC1)c1cc2c(=O)n3ccccc3nc2n1Cc1ccccc1	48.0	19.7	5.6	52.3*	i
O=C1CCC(C(=O)N2CCSCC2)CN1Cc1cccc(C(F)(F)F)c1 (configuration not stated)	/	/	5.1	/	/
Cc1cc2c(s1)c1cnn(CC(=O)NCCc3ccccc3)c(=O)c1n2C	3.4	-1.4	-2.8	75.9*	i
Cc1cccc2c1c1ccc3c(c1n2C)C(=O)C=CC3=O	36.2	51.8*	/	-6.2	/
COc1cc([N+](=O)[O-])cc(/C=N/NC(=O)C(C)Nc2ccccc2C)c1O (configuration not stated)	-0.8	-4.7	-2.4	101.3*	+
COc1ccc(-c2csc(NC(=O)CCS(=O)(=O)c3ccccc3)n2)c(OC)c1	1.4	4.1	-2.4	18.3	/
COc1ccc(/C=C/c2nnc(NC(=O)c3ccco3)s2)cc1	20.9	2.3	8.9	53.0*	i
C=CCN(CC=C)C(=O)CN1C(=O)NC(Cc2c[nH]c3ccccc23)C1=O (configuration not stated)	/	/	-5.3	/	/
CC1=C(C(=O)OC(C)C)C(c2ccc(N(C)C)cc2)C2=C(CC(C)(C)CC2=O)N1 (configuration not stated)	8.7	5.2	1.0	1.1	/
Cc1ccc(S(=O)(=O)C(C#N)c2nc3ccccc3nc2N2CCC(C)CC2)cc1 (configuration not stated)	-37.7	-11.0	7.6	-2.2	/
O=C(Nc1cccc(S(=O)(=O)NC2=NCCC2)c1)c1cc(-c2ccco2)nc2ccccc12	-6.7	9.1	-6.1	86.5*	+
O=C(O)c1ccc(-n2cccc2/C=N\NC(=O)c2cc3cc(Br)ccc3o2)cc1	-6.9	8.5	-3.5	53.9*	i
Oc1ccc(O)c(/C(=N/Nc2ccccc2)c2ccccc2)c1	/	/	2.7	/	/
CCn1nc(NC(=O)c2ccncc2)c2cc3ccccc3nc21	7.0	6.5	3.0	5.9	/
COc1ccc(Br)cc1/C=C/C(=O)NC(=S)Nc1ccc(Cl)c(C(=O)O)c1	-2.5	3.2	-4.0	57.5*	i
Cc1cc2nc(-c3ccc(SCC(=O)Nc4ccc(S(=O)(=O)NC5CC5)cc4)nc3)[nH]c2cc1C	-7.1	-5.7	-0.1	86.5*	+
Nc1ccccc1-c1nc2ccccc2s1	55.1*	21.6	4.9	37.5	/
O=C(O)c1ccc2nc(-c3ccco3)c(-c3ccco3)nc2c1	8.5	45.9	/	51.8*	i
O=c1[nH]c(-c2ccc3c(c2)OCO3)nc2c1sc(=S)n2-c1ccccc1	0.7	18.9	1.4	60.6*	i
O=C(CSc1nc(-c2ccc(F)cc2)nc2c1Cc1ccccc1O2)Nc1cccc(C(=O)O)c1	-16.6	36.6	-4.5	153.3*	+
CCOCCCn1c(=NC(C)=O)c(C#N)cc2c(=O)n3ccccc3nc21	88.1*	28.2	123.1*	95.9*	/
CCSc1nc2c(cnn2-c2ccccc2)c(=O)n1N	0.7	-0.1	0.2	58.9*	+
Cc1ccn2c(=O)nc(SCC(=O)NC3CCCC3)nc2c1	/	/	18.3*	/	/
COC(OC)c1ccnc(-c2ccc(OC(=O)c3ccccc3)cc2)n1	-2.6	-2.8	?	57.9*	i
COc1cc(C(=O)NCCCNC(=O)c2cc(OC)c(OC)c(OC)c2)cc(OC)c1OC	/	/	3.5	/	/
O=C(CSc1nnc(SCc2cccc3ccccc23)s1)N=Nc1c(O)[nH]c2ccccc12	-0.6	-3.2	/	19.3	/

Bioassay records (PubChem)
